# NCF1 inh: blocks human p47phox regulatory protein of NADPH oxidases | inhibition, % at 24.7 µM | P14598 | AID 1274 | actives 0.53% (n = 220,000) | p47phox/p22phox peptide binding, fluorescence polarization, 2 h;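 active = inhibition above about 30%, limit read from the data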;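 note: 0% = p47phox with labelled peptide and 100% = labelled peptide alone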
# Target sequence (P14598 whole entry, looked up): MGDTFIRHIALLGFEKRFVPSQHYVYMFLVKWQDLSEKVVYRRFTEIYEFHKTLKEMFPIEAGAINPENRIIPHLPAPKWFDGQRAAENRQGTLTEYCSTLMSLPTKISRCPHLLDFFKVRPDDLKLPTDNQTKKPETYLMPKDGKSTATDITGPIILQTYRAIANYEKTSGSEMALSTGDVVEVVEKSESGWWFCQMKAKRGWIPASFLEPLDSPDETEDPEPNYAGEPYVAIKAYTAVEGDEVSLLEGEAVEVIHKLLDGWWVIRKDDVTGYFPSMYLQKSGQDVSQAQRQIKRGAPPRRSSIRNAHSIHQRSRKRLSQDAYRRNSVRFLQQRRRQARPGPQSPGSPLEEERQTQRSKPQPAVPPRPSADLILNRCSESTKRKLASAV
# TNAP act hiacc: TNAP (human) activation, high acceptor; purified TNAP, CDP-star luminescence, 1 M DEA, 30 min; stronger effect = higher value; 0 = EDTA background, 1 = DMSO-only activity; activation factor at 20 µM; 200,000 tested, under 10 active;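 active = activation factor at least 2 at 20 µM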
#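 Assay system: human TNAP; Input: enzyme diluted 1/800 final; Reagent: CDP-star luminogenic substrate at 100 µM final; Timing: 30 min, room temperature; Signal: luminescence; Evaluation: TNAP activation factor scaled between EDTA and DMSO control wells.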
# TNAP inh hiacc: inhibitors of human TNAP at high phosphate acceptor concentration | P05186 | purified TNAP, CDP-star luminescence, 1 M DEA | inhibition, % at 20 µM | actives 0.03% (n = 200,000);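 active = over 50% inhibition of tissue-nonspecific alkaline phosphatase at 20 µM in the single-dose screen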;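 note: plate controls were DMSO wells for no effect and EDTA-quenched wells as full inhibition for full effect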
# TNAP inh no acc: blocks human TNAP activity with no phosphate acceptor present. P05186. purified TNAP, CDP-star luminescence, 30 min. inhibition, % at 20 µM. actives 0.26% (n = 200,000). AID 1012;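 active = tissue-nonspecific alkaline phosphatase inhibition above about 50% at 20 µM in the single-dose screen, limit read from the data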;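 note: 0% = DMSO negative control and 100% = EDTA positive control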
# Autophagy mod: alters autophagy in cells | actives 0.98% (n = 190,000) | AID 463193 | MEF GFP-LC3 puncta imaging; test concentration mostly 10 µM | calls only at 10 µM (by protocol);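 active = percentage of spot-positive cells more than 3 SD above its plate mean, without a fluorescence outlier flag or 80% toxicity; inconclusive = no clear call, values can overlap the other calls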;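 note: spot-positive cell cutoff set from DMSO-treated cells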
# Insulin prom up: MIN6 insulin promoter up-regulation. z-score at 5 µM. MIN6 insulin promoter-GFP reporter, high-content imaging; stronger effect = higher value. actives 0.3% (n = 190,000);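 active = z-score above 3 at 5 µM with at least 500 cells counted in the well; inconclusive = wells under 500 cells, flagged as cytotoxic or low count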
# * = called active by the depositor; i = inactive; ? = inconclusive; . = not tested or not shown; + = active, no number. In the library only some 1.8% were active in any assay of this set; here they are far more common.
SMILES,NCF1 inh,TNAP act hiacc,TNAP inh hiacc,TNAP inh no acc,Autophagy mod,Insulin prom up
O=C(ONc1ccc(N=NC(=O)c2ccccc2O)cc1)c1ccccc1,31.2*,0.9,12.8,33.4,i,0.12
CC(=O)C1=C(c2cccc([N+](=O)[O-])c2)N(C(C)=O)n2c(C)nnc2S1,-3.8,1,0.9,62.9*,i,-0.71
Cc1cccc(C)c1NC(=O)CN(C)CC(=O)Nc1ccccc1Oc1ccccc1,3.5,1,-1.9,-14.2,i,1.12
COC(=O)C1C(=O)C2=C(CC1C)Nc1ccccc1NC2c1ccc(C)s1 (stereo unspecified),-0.1,1,-4.3,-7.5,i,-0.08
CCCCCCN1C=CC=C/C1=C/C=C(C#N)C#N,-14.0,0.8,23.5,22.7,i,1.18
COc1ccc2oc(=O)c(-c3nnc(NCc4ccco4)s3)cc2c1,12.5,1,3.1,5.1,+,0.22
Cc1ccc(OCC(=O)Nc2ccc(Cl)cc2)c(-n2nc3ccccc3n2)c1,0.4,1,-3.8,-6.9,+,-0.88
Cn1c(N)c(C(=O)COC(=O)CCCc2nc3ccccc3s2)c(=O)n(C)c1=O,-3.9,1,-2.2,2.8,+,0.4
O=C(Nc1nc(-c2cccnc2)cs1)c1ccccc1[N+](=O)[O-],-8.2,1,4.9,1.2,i,0.43
COc1ccc(C(CC(=O)O)NC(C)=O)cc1OC (stereo unspecified),-3.4,1,2.7,-5.1,i,1.19
O=[N+]([O-])c1cccc(-c2cc3cccc[n+]3cc2-c2cccc([N+](=O)[O-])c2)c1,5.5,1,-0.7,-7.1,i,-0.28
CCC1=NNc2cccc3c(OC)ccc1c23,138.3*,0.9,14.2,0.6,i,1.08
O=C1N=c2ccccc2=C1c1sc(NS(=O)(=O)c2ccccc2)nc1O,-26.3,1,2.3,13.4,i,0.68
CCN(CC)S(=O)(=O)c1ccc(OCC(=O)NC2CCS(=O)(=O)C2)c([N+](=O)[O-])c1 (stereo unspecified),-4.9,1.1,-5.0,-7.4,i,0.22
Cc1[nH]c2ccccc2c1C(=O)COC(=O)CCS(=O)(=O)c1ccccc1Cl,-20.7,1,-3.2,-10.4,i,0.49
NC(=O)C1CCN(Cc2nc3cc(Cl)ccc3c(=O)[nH]2)CC1,-15.3,1.1,-9.5,1.2,i,.
CCC(CO)[n+]1c(C)cc(/C=C2\Sc3ccccc3N2Cc2ccccc2)cc1C (stereo unspecified),-23.8,0.8,18.2,-7.1,+,?
CCN1CCN(Cc2ccc(NC(=O)c3cc(NC(=O)c4cc5cccc(OC)c5o4)cc(OC)c3)cc2C(F)(F)F)CC1,56.7*,.,.,.,.,0.3
COc1ccc(-c2ccc(C(c3c(C)[nH][nH]c3=O)c3c(C)[nH][nH]c3=O)o2)c([N+](=O)[O-])c1,42.5*,0.9,13.7,-28.3,i,0.54
O=S1(=O)CCN(C(CCO)c2cccc(C(F)(F)F)c2)CC1 (stereo unspecified),11.9,1,1.9,0.3,i,-0.12
CCN1C(=O)/C(=C\c2nc3ccccc3c(=O)n2CC)c2ccccc21,4.8,1,-0.1,7.8,+,0.53
O=C(Nc1ccc([N+](=O)[O-])cc1)Nc1ccc(OC(F)F)c(Cl)c1,-44.6,1,0.6,-5.8,+,?
Cc1ccsc1/C=c1\sc2ncnn2c1=O,-39.9,0.8,23.5,83.9*,i,-0.28
CCOC(=O)c1ccc(NC(=O)Nc2ccc(Cl)cn2)cc1,36.1*,1,-1.3,-5.8,i,0.49
Nc1cc(=O)[nH]c(N2CCN(c3ccccc3)CC2)n1,-2.9,1,-3.9,3.7,+,-0.44
SMILES,NCF1 inh,TNAP act hiacc,TNAP inh hiacc,TNAP inh no acc,Autophagy mod,Insulin prom up
CN(C)/C=N/C(=S)Nc1ccc(Cl)cc1,-13.4,1,-0.1,2.8,i,-1.23
CC(=O)NCC(=O)NNC1CC(=O)N(c2cccc(Cl)c2)C1=O (stereo unspecified),-19.9,.,.,.,.,.
CC(NCc1cc(Br)ccc1OCC(=O)NCc1ccccc1)c1ccccc1 (stereo unspecified),-1.9,1,-2.8,-13.0,+,-2.55
Cc1ccccc1-n1ncc2c(SCC(=O)NCc3cccs3)ncnc21,8.4,1.1,-5.3,-5.7,i,3.57*
CCOC(=O)C(=O)N1CCN(c2cc3c(cc2[N+](=O)[O-])n(C)c(=O)n3C)CC1,6.9,1,4.8,-2.0,i,-1.08
CCOc1ccc(OCC(O)CNC2CCN(Cc3ccccc3)CC2)cc1 (stereo unspecified),-10.6,1,-2.3,-7.7,i,0.35
CC1(C)c2ccccc2N2CCC(=O)NC21/C=C/c1ccco1 (stereo unspecified),-32.8,1.1,-7.7,-4.6,i,-0.61
Cc1ccc2nc(Nc3nc(C)cc(-c4ccccc4)n3)[nH]c(=O)c2c1,-3.9,.,.,.,.,-0.53
O=C(Cn1cnc2ccccc21)c1ccc(Br)cc1,-18.2,1,0.6,2.6,i,-0.23
COC(=O)c1cn(NC(=O)C2COc3ccccc3O2)c(=O)c2ccccc12 (stereo unspecified),3.4,1,-4.1,-6.9,i,2.11
CC(C)=CCC/C(C)=C/CC(C)(C)CNCCN1CCNCC1,13.8,1,-4.2,7.2,i,-0.26
CC(C)C1N(C(=O)CN2CCCCC2)CCN1S(=O)(=O)c1ccccc1 (stereo unspecified),3.8,1,-4.3,-0.5,i,-0.64
N#CCCN(Cc1cccnc1)C(=S)Nc1ccccc1Cl,36.6*,1,-3.1,-4.4,i,-0.18
O=C(O)c1cc(-c2ccccc2Cl)n[nH]1,-3.2,0.9,10.5,96.2*,i,-0.24
CC(=O)Nc1ccc(NS(=O)(=O)c2ccccc2)cc1,-17.1,1,-4.2,-10.0,+,.
Cc1sc(/N=C/c2c(O)ccc3ccccc23)c(C#N)c1C,-4.5,1,-3.3,-15.6,+,.
CCCN1C/C(=C/c2cccc([N+](=O)[O-])c2)C(=O)/C(=C/c2cccc([N+](=O)[O-])c2)C1,-8.1,1,-2.9,-8.2,+,-1.8
O=C(CSc1nc2ccc(Cl)cc2[nH]1)c1cccs1,-11.7,.,.,.,.,-0.32
C/C(=N\NC(=O)c1ccccc1O)C1C(=O)c2ccccc2C1=O,-30.4,0.9,12.2,59.8*,i,.
CCNc1nc(NC(C)C)nc(N(C#N)C(C)C(=O)N(CC)CC)n1 (stereo unspecified),-2.8,.,.,.,.,0.88
Cc1cc(C)c2c(c1)N[C@H](c1cccs1)[C@@H]1CCO[C@H]21,-8.0,.,.,.,.,-0.9
COc1ccc(N2C(=O)CC(Sc3ccccc3C(=O)O)C2=O)c([N+](=O)[O-])c1 (stereo unspecified),-4.0,0.9,5.6,19.7,i,.
O=c1[nH]c(/C=C2\C=Nc3ccccc32)c(O)n1Cc1ccccc1F,-10.3,1,-4.0,-9.6,+,1.14
CC(C)N1CCc2c(sc(NC(=O)c3ccc(S(=O)(=O)N4CCc5ccccc54)cc3)c2C(N)=O)C1,21.4,1,-0.6,-3.1,+,.

# Compound activity from PubChem.
